The values below come from ChEMBL document CHEMBL5653631, “A Potent and Selective ULK1 Inhibitor Suppresses Autophagy and Sensitizes Cancer Cells to Nutrient Stress” (iScience, 2018).

For assay [1], the target named is T1, Serine/threonine-protein kinase Nek11 (Homo sapiens) (UniProt Q8NG66).
T1 sequence (whole entry): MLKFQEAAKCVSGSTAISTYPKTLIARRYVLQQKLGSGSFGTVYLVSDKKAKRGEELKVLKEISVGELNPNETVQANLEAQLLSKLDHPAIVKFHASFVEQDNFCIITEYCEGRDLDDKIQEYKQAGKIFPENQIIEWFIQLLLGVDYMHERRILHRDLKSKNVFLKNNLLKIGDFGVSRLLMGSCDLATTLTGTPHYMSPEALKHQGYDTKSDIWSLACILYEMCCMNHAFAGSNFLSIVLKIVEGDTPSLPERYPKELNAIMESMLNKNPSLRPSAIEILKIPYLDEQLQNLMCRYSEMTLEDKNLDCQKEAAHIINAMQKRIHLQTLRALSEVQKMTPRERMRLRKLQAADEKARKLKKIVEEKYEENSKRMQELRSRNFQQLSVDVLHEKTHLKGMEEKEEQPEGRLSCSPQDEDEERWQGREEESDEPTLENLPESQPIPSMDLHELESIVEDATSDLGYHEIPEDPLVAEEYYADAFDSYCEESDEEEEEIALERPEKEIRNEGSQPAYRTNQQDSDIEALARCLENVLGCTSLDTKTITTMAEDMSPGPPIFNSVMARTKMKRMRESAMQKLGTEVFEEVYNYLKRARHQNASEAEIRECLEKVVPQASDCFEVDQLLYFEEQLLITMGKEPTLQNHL
Nature of the assay: Inhibition of human recombinant NEK11 at 40 nM related to control ULK1.

Assay [2] addresses T2, Serine/threonine-protein kinase Nek9 (Homo sapiens) (UniProt Q8TD19).
T2 sequence (whole entry): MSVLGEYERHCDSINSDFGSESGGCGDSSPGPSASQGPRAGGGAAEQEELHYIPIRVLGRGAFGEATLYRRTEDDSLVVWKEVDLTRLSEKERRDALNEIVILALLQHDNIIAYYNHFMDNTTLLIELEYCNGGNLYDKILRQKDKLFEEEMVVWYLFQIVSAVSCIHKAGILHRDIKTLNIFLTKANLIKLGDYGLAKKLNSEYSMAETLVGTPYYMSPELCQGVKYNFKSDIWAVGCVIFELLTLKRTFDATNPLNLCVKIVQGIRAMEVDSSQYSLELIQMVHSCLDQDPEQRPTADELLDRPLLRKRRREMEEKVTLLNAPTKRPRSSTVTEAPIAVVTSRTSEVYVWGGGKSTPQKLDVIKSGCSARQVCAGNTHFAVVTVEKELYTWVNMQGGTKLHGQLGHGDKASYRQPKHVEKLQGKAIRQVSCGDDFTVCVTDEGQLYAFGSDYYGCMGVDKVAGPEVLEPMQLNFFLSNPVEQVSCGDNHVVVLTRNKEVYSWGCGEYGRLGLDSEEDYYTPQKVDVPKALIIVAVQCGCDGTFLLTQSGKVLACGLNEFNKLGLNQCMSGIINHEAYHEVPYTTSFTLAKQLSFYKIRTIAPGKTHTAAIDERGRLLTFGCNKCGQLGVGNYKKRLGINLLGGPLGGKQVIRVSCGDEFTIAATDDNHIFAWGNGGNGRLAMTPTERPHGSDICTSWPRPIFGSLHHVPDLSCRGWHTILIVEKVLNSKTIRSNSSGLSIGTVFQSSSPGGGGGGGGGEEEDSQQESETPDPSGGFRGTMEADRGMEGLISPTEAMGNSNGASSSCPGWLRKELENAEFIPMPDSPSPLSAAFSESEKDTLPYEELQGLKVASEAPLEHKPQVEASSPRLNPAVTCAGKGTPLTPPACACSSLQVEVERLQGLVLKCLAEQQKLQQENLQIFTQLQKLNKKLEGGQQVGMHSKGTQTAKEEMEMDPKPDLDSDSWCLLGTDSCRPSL
Nature of the assay: Inhibition of human recombinant NEK9 at 40 nM related to control ULK1.

For assay [3], the target named is T3, Aurora kinase C (Homo sapiens) (UniProt Q9UQB9).
T3 sequence (whole entry): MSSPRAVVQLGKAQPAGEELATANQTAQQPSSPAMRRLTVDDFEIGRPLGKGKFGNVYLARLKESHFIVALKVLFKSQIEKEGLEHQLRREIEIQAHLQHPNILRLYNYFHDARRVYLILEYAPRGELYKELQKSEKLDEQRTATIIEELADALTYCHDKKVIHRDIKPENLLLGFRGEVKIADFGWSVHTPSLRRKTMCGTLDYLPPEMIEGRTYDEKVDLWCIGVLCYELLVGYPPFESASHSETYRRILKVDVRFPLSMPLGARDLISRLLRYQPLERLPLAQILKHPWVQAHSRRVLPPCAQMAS
Briefly: Inhibition of human recombinant AurC at 40 nM in presence of ATP by radiometric assay relative to control. In a few lines:
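Part of a radiometric in vitro activity panel of 327 recombinant human kinases. Each kinase was tested in duplicate at one inhibitor concentration. Activity remaining was expressed as a percentage of the vehicle control, and percent inhibition was taken as 100 minus that value.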

For assay [4], the target named is Serine/threonine-protein kinase NIM1 (Homo sapiens) (UniProt Q8IY84). Nature of the assay: Inhibition of human recombinant NIM1 at 40 nM in presence of ATP by radiometric assay relative to control.
For assay [5], the target named is SRSF protein kinase 3 (Homo sapiens) (UniProt Q9UPE1). Nature of the assay: Inhibition of human recombinant MSSK1 at 500 nM in presence of ATP by radiometric assay relative to control.
The target of assay [6] is Mitogen-activated protein kinase kinase kinase 10 (Homo sapiens) (UniProt Q02779). Briefly: Inhibition of human recombinant MLK2 at 500 nM related to control ULK1.
Assay [7] concerns the target Tyrosine-protein kinase ABL2 (Homo sapiens) (UniProt P42684). Nature of the assay: Inhibition of human recombinant ABL2 at 500 nM related to control ULK1.
Assay [8] deals with BDNF/NT-3 growth factors receptor (Homo sapiens) (UniProt Q16620). Nature of the assay: Inhibition of human recombinant TRKB at 500 nM related to control ULK1.
For assay [9], the target named is RAF proto-oncogene serine/threonine-protein kinase (Homo sapiens) (UniProt P04049). Briefly: Inhibition of human recombinant RAF1 at 500 nM in presence of ATP by radiometric assay relative to control.
For assay [10], the target named is 3-phosphoinositide-dependent protein kinase 1 (Homo sapiens) (UniProt O15530). Nature of the assay: Inhibition of human recombinant PDK1 at 500 nM related to control ULK1.
For a further assay, the species on record is Homo sapiens. Briefly: Inhibition of human recombinant CK1d at 15 nM in presence of ATP by radiometric assay relative to control.
For assay [11], the target named is Serine/threonine-protein kinase MRCK alpha (Homo sapiens) (UniProt Q5VT25). Briefly: Inhibition of human recombinant MRCKa at 15 nM in presence of ATP by radiometric assay relative to control.
For assay [12], the target named is Serine/threonine-protein kinase pim-2 (Homo sapiens) (UniProt Q9P1W9). Nature of the assay: Inhibition of human recombinant PIM2 at 15 nM in presence of ATP by radiometric assay relative to control.
The target in assay [13] is Angiopoietin-1 receptor (Homo sapiens) (UniProt Q02763). Briefly: Inhibition of human recombinant Tie2 at 15 nM related to control ULK1.
Angiopoietin-1 receptor (Homo sapiens), sequence (Q02763 whole entry): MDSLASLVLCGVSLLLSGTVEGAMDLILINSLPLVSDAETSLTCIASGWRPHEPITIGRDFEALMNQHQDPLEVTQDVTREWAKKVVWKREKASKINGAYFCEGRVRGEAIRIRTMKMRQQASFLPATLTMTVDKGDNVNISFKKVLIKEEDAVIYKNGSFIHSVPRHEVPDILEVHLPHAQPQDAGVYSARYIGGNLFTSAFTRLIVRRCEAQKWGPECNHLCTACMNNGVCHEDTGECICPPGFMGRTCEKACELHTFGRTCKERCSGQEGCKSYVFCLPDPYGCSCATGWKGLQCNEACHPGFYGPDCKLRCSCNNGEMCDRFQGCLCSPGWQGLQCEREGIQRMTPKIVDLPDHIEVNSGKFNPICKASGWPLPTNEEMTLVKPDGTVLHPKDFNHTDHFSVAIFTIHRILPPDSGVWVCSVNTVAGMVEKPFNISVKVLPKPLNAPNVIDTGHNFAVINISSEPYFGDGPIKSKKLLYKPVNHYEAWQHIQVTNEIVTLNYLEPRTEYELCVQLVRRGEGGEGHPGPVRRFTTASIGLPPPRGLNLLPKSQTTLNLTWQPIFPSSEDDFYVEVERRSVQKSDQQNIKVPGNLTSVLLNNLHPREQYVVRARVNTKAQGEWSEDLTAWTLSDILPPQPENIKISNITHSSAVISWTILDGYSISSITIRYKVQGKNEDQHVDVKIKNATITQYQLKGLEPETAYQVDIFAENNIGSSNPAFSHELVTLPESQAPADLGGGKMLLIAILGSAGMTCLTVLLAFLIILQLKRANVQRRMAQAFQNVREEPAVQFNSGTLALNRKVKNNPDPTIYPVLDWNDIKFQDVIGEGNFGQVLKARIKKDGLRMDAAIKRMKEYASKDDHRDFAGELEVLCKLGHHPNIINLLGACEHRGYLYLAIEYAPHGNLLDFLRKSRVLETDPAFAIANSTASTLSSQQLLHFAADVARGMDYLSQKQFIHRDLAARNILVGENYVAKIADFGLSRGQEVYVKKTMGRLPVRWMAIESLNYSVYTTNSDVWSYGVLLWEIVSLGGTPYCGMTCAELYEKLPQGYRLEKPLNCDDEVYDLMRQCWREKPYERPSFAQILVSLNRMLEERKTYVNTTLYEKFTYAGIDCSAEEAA

SRSF protein kinase 3 (Homo sapiens), sequence (Q9UPE1 whole entry): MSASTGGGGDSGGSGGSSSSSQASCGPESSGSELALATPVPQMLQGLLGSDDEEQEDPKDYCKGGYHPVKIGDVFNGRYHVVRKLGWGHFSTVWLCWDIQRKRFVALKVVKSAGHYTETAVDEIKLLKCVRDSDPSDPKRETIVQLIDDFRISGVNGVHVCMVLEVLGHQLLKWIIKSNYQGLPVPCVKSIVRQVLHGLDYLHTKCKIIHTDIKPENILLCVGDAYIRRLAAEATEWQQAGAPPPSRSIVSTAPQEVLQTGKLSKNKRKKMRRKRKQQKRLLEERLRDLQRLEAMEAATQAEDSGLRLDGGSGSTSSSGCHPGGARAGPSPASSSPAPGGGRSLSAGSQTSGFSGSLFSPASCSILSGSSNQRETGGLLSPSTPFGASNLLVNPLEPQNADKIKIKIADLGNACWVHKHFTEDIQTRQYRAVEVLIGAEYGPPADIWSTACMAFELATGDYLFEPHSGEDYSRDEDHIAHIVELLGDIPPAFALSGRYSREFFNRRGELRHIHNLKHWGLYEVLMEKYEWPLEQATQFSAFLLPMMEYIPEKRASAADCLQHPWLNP
RAF proto-oncogene serine/threonine-protein kinase (Homo sapiens), sequence (P04049 whole entry): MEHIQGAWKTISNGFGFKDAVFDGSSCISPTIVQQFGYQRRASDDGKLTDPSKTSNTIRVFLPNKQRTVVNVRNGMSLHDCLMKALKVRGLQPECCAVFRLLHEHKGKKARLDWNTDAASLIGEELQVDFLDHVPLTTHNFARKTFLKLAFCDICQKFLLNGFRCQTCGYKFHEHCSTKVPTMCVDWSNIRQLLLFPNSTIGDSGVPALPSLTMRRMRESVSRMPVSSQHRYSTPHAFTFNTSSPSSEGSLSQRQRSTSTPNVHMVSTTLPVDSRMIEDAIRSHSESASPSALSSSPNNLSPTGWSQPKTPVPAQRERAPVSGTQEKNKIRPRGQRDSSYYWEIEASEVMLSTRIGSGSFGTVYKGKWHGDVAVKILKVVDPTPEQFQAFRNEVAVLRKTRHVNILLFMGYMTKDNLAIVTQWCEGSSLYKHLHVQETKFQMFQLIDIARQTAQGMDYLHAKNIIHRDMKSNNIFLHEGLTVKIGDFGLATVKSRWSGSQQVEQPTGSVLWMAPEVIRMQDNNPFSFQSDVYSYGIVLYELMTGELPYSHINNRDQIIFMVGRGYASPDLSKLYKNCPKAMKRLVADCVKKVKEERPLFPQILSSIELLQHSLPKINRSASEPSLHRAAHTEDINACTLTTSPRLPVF
Serine/threonine-protein kinase NIM1 (Homo sapiens), sequence (Q8IY84 whole entry): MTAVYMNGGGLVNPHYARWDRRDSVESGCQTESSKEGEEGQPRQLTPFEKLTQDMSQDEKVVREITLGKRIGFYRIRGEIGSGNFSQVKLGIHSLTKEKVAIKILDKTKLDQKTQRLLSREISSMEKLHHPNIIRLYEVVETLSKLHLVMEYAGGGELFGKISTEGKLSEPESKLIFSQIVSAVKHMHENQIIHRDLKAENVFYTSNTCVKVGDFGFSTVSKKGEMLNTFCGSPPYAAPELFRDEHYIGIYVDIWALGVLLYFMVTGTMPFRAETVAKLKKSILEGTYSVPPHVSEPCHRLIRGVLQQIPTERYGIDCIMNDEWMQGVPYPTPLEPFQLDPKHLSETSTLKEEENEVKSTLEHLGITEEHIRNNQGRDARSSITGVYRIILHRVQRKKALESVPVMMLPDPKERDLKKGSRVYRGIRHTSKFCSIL
3-phosphoinositide-dependent protein kinase 1 (Homo sapiens), sequence (O15530 whole entry, looked up): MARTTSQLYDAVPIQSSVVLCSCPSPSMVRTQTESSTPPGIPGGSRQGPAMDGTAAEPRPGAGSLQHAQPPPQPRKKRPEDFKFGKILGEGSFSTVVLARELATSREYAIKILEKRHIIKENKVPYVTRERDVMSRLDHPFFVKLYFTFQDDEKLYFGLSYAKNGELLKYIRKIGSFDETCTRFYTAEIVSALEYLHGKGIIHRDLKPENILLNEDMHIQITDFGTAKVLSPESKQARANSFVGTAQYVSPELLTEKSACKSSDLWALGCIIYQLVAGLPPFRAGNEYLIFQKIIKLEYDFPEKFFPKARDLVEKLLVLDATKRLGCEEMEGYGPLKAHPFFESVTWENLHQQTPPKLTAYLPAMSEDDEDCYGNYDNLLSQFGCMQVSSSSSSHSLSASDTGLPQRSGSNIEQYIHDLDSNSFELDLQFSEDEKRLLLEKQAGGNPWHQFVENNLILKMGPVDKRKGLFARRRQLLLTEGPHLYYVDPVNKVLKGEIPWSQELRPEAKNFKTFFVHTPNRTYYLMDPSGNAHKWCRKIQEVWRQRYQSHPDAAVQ
Serine/threonine-protein kinase MRCK alpha (Homo sapiens), sequence (Q5VT25 whole entry): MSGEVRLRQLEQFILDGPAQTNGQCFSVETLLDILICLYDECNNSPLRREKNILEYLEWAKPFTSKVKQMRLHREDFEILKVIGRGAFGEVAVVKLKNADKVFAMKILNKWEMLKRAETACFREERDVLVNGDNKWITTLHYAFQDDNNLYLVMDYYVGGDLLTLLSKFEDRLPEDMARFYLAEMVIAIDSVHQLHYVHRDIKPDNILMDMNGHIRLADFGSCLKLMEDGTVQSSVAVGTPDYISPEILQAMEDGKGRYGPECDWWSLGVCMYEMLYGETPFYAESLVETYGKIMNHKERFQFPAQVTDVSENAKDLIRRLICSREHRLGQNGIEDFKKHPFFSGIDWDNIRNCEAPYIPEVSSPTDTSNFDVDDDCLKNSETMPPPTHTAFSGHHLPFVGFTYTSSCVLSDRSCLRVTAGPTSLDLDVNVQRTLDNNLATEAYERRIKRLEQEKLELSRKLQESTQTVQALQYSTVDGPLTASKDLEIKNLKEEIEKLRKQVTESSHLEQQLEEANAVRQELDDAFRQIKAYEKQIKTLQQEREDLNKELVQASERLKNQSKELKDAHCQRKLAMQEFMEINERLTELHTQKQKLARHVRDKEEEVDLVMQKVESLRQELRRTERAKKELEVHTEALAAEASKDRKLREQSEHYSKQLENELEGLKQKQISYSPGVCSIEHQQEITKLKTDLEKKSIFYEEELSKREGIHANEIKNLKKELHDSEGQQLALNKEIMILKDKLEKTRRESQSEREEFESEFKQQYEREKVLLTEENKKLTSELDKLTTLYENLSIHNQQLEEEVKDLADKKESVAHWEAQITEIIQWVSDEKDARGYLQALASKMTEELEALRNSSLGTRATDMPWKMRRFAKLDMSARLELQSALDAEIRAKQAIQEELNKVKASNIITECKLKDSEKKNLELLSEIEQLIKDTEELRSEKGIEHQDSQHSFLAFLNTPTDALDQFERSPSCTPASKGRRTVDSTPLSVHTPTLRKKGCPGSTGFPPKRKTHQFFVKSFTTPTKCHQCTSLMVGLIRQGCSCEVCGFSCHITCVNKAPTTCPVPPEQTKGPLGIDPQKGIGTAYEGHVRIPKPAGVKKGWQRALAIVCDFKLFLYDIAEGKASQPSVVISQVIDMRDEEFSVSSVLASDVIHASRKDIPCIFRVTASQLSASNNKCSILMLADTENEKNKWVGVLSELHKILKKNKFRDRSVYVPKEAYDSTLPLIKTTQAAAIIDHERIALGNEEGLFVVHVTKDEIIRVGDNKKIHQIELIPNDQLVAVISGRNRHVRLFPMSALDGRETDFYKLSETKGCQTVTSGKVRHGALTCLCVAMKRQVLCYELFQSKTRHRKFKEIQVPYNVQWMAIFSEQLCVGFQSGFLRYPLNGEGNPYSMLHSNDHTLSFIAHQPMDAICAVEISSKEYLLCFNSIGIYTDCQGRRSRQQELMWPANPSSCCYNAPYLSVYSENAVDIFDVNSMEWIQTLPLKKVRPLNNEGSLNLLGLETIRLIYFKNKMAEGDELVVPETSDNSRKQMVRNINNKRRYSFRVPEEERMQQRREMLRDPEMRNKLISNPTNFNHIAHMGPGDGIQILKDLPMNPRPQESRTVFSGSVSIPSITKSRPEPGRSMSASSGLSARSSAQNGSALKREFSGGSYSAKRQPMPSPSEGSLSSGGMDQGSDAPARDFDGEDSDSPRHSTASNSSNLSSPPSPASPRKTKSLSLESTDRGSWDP

The inhibition is how much of the control response was suppressed. On to `O=C(N[C@@H](C1CC1)C(F)(F)F)c1cc(-c2cnn3cc(-c4ccc(F)cc4)cnc23)cs1`, for which the figures for the fold change (FC) in assay [1] and in [2] were 0.11 and 0.07, respectively. Further, the inhibition in [3] and in [4] was 0% each time.
As for `CNC(=O)c1ccccc1Oc1nc(Nc2cc(OC)c(OC)c(OC)c2)ncc1Br`, the inhibition in assay [5] was found to be 15%; in assay [9], 11%. In addition, the fold change (FC) in assay [6] was 0.95; in assay [7], 0.28; in [8], 0.65; in assay [10], 0.05.
Regarding `CC(C)[C@H](NC(=O)c1cc(-c2cnn3cc(-c4ccc(OCCN5CCCCC5)cc4)cnc23)cs1)C(F)(F)F`, the inhibition in the assay listed under Homo sapiens was found to be 3%; in assay [11], 11%; in assay [12], 0%. Moreover, the fold change (FC) in assay [13] stood at 0.
